# From article PMC8458242 (Biochimie, 2021)
# Entries after “also recorded” stand apart in the source; their conditions may differ. Like-named read-outs stand apart in the source and are kept apart here.
# Legend:
# [1] = Viability assay in WS1 cell cultures; assay type: cell-based, human; conditions: human, WS1 cells
# [2] = tested on: CMV AD169; assay: Anti-CMV activity in WS1 cell cultures; assay type: cell-based, Human cytomegalovirus; conditions: human fibroblast WS1 cell line infected with CMV AD169, 5 days, n=3
# [3] = tested on: WS1 cells; assay: Viability assay in WS1 cell cultures; assay type: cell-based, human; conditions: read-out: Cytotoxicity CC50; WS1 cell line, MTT, three days
# [4] = tested on: MT-4 cells; assay: Viability assay in MT-4 cell cultures; assay type: cell-based, Human
# [5] = tested on: CMV (AD169); assay: Anti-CMV activity in HIV-1/CMV coinfected human tissues ex vivo; assay type: cell-based, Human cytomegalovirus; conditions: for inhibition of number of CMV DNA copies/μL: HIV-1/CMV-coinfected human lymphoid tissue, 10 μM, 15 days
# Outline: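 Human tonsil tissue blocks (2-3 mm) cultured on collagen sponge at the air-liquid interface in RPMI 1640 with 15% FBS. Blocks pretreated with test compound (10 μM) 12 h before simultaneous infection with HIV-1 X4LAI.04 and CMV AD169 stocks. Medium changed every 3 days; 15 days at 37°C. CMV DNA in culture medium measured by real-time PCR, as percent of untreated control. Means ± SEM, 3 or 6 donors.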
# [6] = Viability assay in MT-4 cell cultures; assay type: cell-based, Human; conditions: human, MT-4 cells
# [7] = tested on: HIV-1 (X4LAI.04); assay: Anti-HIV-1 activity in HIV-1/CMV coinfected human tissues ex vivo; assay type: cell-based; conditions: for inhibition of HIV-1 replication by controls: coinfected tissues, control drugs, concentration not given, n=3; for inhibition of cumulative production of p24gag: HIV-1/CMV-coinfected human lymphoid tissue, 10 μM, 15 days
# Outline: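 Tonsillar tissue blocks (2-3 mm) kept on collagen sponge at the air-liquid interface, RPMI 1640 with 15% FBS. Pretreated with test compound at 10 μM 12 h before coinoculation with HIV-1 X4LAI.04 and CMV AD169. Medium changed every 3 days; cultured 15 days at 37°C. p24gag in medium measured by Luminex bead assay, as percent of untreated control. Means ± SEM, 3 or 6 donors.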
# [8] = tested on: CMV; conditions: cited from earlier work
# [9] = tested on: MT-4 cells; conditions: cited from earlier work
# [10] = tested on: esterase from porcine liver; assay: Hydrolysis of the compounds by esterase from porcine liver; conditions: Tris-HCl buffer pH 8.2, 37 °C
# [11] = tested on: HIV-1 X4LAI.04; assay: Anti HIV-1 activity in human tonsillar tissue ex vivo; assay type: cell-based; conditions: 12 days
# [12] = tested on: esterase from porcine liver
# [13] = 1 nM (first of five concentrations ranging from 1 nM to 10 μM)
# [14] = 10 μM (fifth of five concentrations ranging from 1 nM to 10 μM)
# [15] = fourth of five concentrations ranging from 1 nM to 10 μM
# [16] = second of five concentrations ranging from 1 nM to 10 μM
# [17] = third of five concentrations ranging from 1 nM to 10 μM
structure (smiles),measurement,setting,value
"O=C(O)Cn1c(=O)ccn(CCCCCCCCCCCCOc2ccc(Br)cc2)c1=O [2f, [3-[12-(4-bromophenoxy)dodecyl]-2,6-dioxo-3,6-dihydropyrimidin-1(2H)-yl]acetic acid]",CC50 at 3 days,[1],22 µM
same,Antiviral activity EC50 ± SD,[2],inactive
"Cc1cn([C@H]2C[C@H](N=[N+]=[N-])[C@@H](COC(=O)Cn3c(=O)ccn(CCCCCCCCCCOc4ccc(Br)cc4)c3=O)O2)c(=O)[nH]c1=O [3e, (3'-azido-3'-deoxytimidine)-2-(3-((4-bromophenoxy)decyl)-2,6-dioxo-2,3-dihydropyrimidin-1(6H)-yl)acetate]",CC50,[3],182 µM
same,CC50,[4],> 100 µM
"O=C(O)Cn1c(=O)ccn(CCCCCCOc2ccc(Br)cc2)c1=O [2c, [3-[6-(4-bromophenoxy)hexyl]-2,6-dioxo-3,6-dihydropyrimidin-1(2H)-yl]acetic acid]",inhibition of CMV by control compounds,"[5]; coinfected tissues, control compounds, concentration not given, n=3",68.6 ± 11.3%
same,CC50 at 3 days,[1],724 µM
same,CC50 at 3 days,[6],> 100 µM
"Cc1cn([C@H]2C[C@H](N=[N+]=[N-])[C@@H](COC(=O)Cn3c(=O)ccn(CCCCCCCCCCCCOc4ccc(Br)cc4)c3=O)O2)c(=O)[nH]c1=O [3f, (3'-azido-3'-deoxytimidine)-2-(3-((4-bromophenoxy)dodecyl)-2,6-dioxo-2,3-dihydropyrimidin-1(6H)-yl)acetate]",CC50,[3],253 µM
same,CC50,[4],> 100 µM
"Cc1cn([C@H]2C[C@H](N=[N+]=[N-])[C@@H](COC(=O)Cn3c(=O)ccn(CCCCCCCCOc4ccc(Br)cc4)c3=O)O2)c(=O)[nH]c1=O [3d, (3'-azido-3'-deoxytimidine)-2-(3-((4-bromophenoxy)octyl)-2,6-dioxo-2,3-dihydropyrimidin-1(6H)-yl)acetate]",CC50,[3],600 µM
same,CC50,[4],> 100 µM
"Nc1ccn([C@@H]2CS[C@H](CO)O2)c(=O)n1 [3TC, (−)-L-2′,3′-dideoxy-3′-thiacytidine]",inhibition of HIV-1 replication by controls,[7],99.7 ± 0.2%
same,effect on CMV replication / anti CMV activity,[8],no effect on CMV replication
same,CC50,[9],> 100 µM
"Cc1cn([C@H]2C[C@H](N=[N+]=[N-])[C@@H](COC(=O)Cn3c(=O)ccn(CCCCCCOc4ccc(Br)cc4)c3=O)O2)c(=O)[nH]c1=O [3c, (3'-azido-3'-deoxytimidine)-2-(3-((4-bromophenoxy)hexyl)-2,6-dioxo-2,3-dihydropyrimidin-1(6H)-yl)acetate]",inhibition of number of CMV DNA copies/μL,[5],86.9 ± 3.3%
same,CC50,[3],393 µM
same,CC50,[4],> 100 µM
same,inhibition of cumulative production of p24gag,[7],97.2 ± 2.1%
same,T1/2 of hydrolysis by esterase,[10],7 to 8 h
same,inhibition of HIV-1 replication,[11]; [13],0 ± 0.5%
same,inhibition of HIV-1 replication,[11]; [14],96.2 ± 1.0%
same,inhibition of HIV-1 replication,[11]; [15],76.5 ± 3.3%
same,inhibition of HIV-1 replication,[11]; [16],17.9 ± 8.2%
same,inhibition of HIV-1 replication,[11]; [17],31.4 ± 7.7%
"O=C(O)Cn1c(=O)ccn(CCCCCCCCCCOc2ccc(Br)cc2)c1=O [2e, [3-[10-(4-bromophenoxy)decyl]-2,6-dioxo-3,6-dihydropyrimidin-1(2H)-yl]acetic acid]",CC50 at 3 days,[1],164 µM
same,Antiviral activity EC50 ± SD,[2],inactive
"Cc1cn([C@H]2C[C@H](N=[N+]=[N-])[C@@H](COC(=O)Cn3c(=O)ccn(CCCCCOc4ccc(Br)cc4)c3=O)O2)c(=O)[nH]c1=O [3b, (3'-azido-3'-deoxytimidine)-2-(3-((4-bromophenoxy)pentyl)-2,6-dioxo-2,3-dihydropyrimidin-1(6H)-yl)acetate]",CC50,[3],173 µM
same,CC50,[4],> 100 µM
same,T1/2 of hydrolysis by esterase,[10],7 to 8 h
CC(=O)OC[C@H]1O[C@@H](n2cc(C)c(=O)[nH]c2=O)C[C@@H]1OC(C)=O [Thymidine diacetate],hydrolysis totally completed after,[12],5 to 6 h
"Nc1ccn([C@@H]2CS[C@H](COC(=O)Cn3c(=O)ccn(CCCCCCOc4ccc(Br)cc4)c3=O)O2)c(=O)n1 [4c, ((−)-L-2′,3′-dideoxy-3′-thiacytidine)-2-(3-((4-bromophenoxy)hexyl)-2,6-dioxo-2,3-dihydropyrimidin-1(6H)-yl)acetate]",inhibition of number of CMV DNA copies/μL,[5],78.7 ± 1.7%
same,CC50,[4],> 100 µM
same,inhibition of cumulative production of p24gag,[7],99.4 ± 0.4%
same,T1/2 of hydrolysis by esterase,[10],about 24 hrs
same,inhibition of HIV-1 replication,[11]; [13],0.6 ± 0.2%
same,inhibition of HIV-1 replication,[11]; [14],99.6 ± 0.1%
same,inhibition of HIV-1 replication,[11]; [15],88.6 ± 2.9%
same,inhibition of HIV-1 replication,[11]; [16],14.6 ± 6.5%
same,inhibition of HIV-1 replication,[11]; [17],45.7 ± 3.7%
"O=C(O)Cn1c(=O)ccn(CCCOc2ccc(Br)cc2)c1=O [2a, [3-[3-(4-bromophenoxy)propyl]-2,6-dioxo-3,6-dihydropyrimidin-1(2H)-yl]acetic acid]",CC50 at 3 days,[1],965 µM
same,Antiviral activity EC50 ± SD,[2],inactive
"Cc1cn([C@H]2C[C@H](N=[N+]=[N-])[C@@H](COC(=O)Cn3c(=O)ccn(CCCOc4ccc(Br)cc4)c3=O)O2)c(=O)[nH]c1=O [3a, (3'-azido-3'-deoxytimidine)-2-(3-((4-bromophenoxy)propyl)-2,6-dioxo-2,3-dihydropyrimidin-1(6H)-yl)acetate]",CC50,[3],347 µM
same,CC50,[4],82.1 µM
"O=C(O)Cn1c(=O)ccn(CCCCCOc2ccc(Br)cc2)c1=O [2b, [3-[5-(4-bromophenoxy)pentyl]-2,6-dioxo-3,6-dihydropyrimidin-1(2H)-yl]acetic acid]",CC50 at 3 days,[1],749 µM
"O=C(O)Cn1c(=O)ccn(CCCCCCCCOc2ccc(Br)cc2)c1=O [2d, [3-[8-(4-bromophenoxy)octyl]-2,6-dioxo-3,6-dihydropyrimidin-1(2H)-yl]acetic acid]",CC50 at 3 days,[1],90.5 µM
"Cc1cn([C@H]2C[C@H](N=[N+]=[N-])[C@@H](CO)O2)c(=O)[nH]c1=O [AZT, 2',3'-dideoxy-3'-azidothymidine]",inhibition of HIV-1 replication by controls,[7],97.0 ± 1.6%
same,effect on CMV replication / anti CMV activity,[8],does not have any anti CMV activity; also recorded: no effect on CMV replication
same,CC50,[9],> 100 µM
"Nc1nc(O)c2ncn(COC(CO)CO)c2n1 [GCV, ganciclovir, reference compound]",CC50 at 3 days,[1],500 µM
